The list is not random: actives were taken first. Their share in the collection is about 2%.
PvdQ inh: blocks Pseudomonas aeruginosa PvdQ acylase activity; purified PvdQ acylase, fluorescence plate reader; inhibition, % at 10 µM; actives 0.063% (n = 340,000); in the data active = inhibition above about 30%, passing the limit was not always enough;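 note: 0% = vehicle neutral wells and 100% = reference inhibitor wells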
PLC-beta3 inh: inhibitors of human phospholipase C beta3; inhibition, % at 12.2 µM; actives 0.18% (n = 370,000); Q01970; Purified PLC-beta3, fluorogenic substrate, fluorescence; in the data active = inhibition above about 11%;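 note: 0% = median of compound wells on plate and 100% = full blocker control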
Target sequence (Q01970 whole entry, looked up): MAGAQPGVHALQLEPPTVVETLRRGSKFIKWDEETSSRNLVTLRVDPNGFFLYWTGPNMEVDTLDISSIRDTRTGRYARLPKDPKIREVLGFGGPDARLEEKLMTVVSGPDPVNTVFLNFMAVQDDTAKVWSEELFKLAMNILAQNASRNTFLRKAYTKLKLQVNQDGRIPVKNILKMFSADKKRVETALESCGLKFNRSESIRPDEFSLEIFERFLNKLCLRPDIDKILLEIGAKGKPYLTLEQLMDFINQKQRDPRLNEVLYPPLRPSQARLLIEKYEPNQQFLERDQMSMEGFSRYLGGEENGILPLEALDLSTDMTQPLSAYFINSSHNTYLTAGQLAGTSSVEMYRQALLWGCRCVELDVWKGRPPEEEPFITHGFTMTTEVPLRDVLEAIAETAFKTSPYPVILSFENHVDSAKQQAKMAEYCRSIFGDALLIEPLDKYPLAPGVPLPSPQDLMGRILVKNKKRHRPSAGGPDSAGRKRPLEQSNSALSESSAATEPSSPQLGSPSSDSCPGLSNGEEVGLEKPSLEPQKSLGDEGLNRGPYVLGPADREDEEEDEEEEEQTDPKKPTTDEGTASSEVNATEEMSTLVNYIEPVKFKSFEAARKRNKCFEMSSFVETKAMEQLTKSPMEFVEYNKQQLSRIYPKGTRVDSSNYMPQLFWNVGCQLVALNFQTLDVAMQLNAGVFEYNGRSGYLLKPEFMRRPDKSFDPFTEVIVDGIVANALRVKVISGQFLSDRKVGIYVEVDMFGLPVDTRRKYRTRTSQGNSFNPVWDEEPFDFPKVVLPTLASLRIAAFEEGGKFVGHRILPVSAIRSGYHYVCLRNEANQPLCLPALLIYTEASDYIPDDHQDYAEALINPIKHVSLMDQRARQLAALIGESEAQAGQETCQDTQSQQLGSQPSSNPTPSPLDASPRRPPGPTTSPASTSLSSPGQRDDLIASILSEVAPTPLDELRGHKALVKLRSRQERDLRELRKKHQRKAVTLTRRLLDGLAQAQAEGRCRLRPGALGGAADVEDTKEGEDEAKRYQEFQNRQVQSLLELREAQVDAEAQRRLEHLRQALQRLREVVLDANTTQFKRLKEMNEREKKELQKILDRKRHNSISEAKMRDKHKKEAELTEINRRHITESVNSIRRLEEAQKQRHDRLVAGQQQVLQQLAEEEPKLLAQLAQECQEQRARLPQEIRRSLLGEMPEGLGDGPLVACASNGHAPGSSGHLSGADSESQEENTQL
IMP-1 inh: blocks Pseudomonas aeruginosa IMP-1 metallo-beta-lactamase. AID 1556. inhibition, % at 5.6 µM. actives 0.45% (n = 290,000). purified IMP-1, nitrocefin hydrolysis, epi-absorbance fluorescence;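 active = inhibition above the mean plus 3 SD of all compounds in the same screening run, cut at about 4.5% in these data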;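 note: 0% = IMP-1 with DMSO and 100% = DMSO wells lacking enzyme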
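System: purified recombinant IMP-1 beta-lactamase. Medium: Zinc- and detergent-supplemented HEPES buffer, pH 7.1. Compound: one 5.6 µM dose […]. Schedule: 15 min preincubation plus 25 min reaction at 25 °C. Technique: Epi-absorbance fluorescence, 480 nm excitation, 530 nm emission.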
PLC-gamma1 inh: PLC-gamma1 (human) inhibition, primary screen | purified PLC-gamma1, fluorogenic substrate, fluorescence | inhibition, % at 12.2 µM | actives 0.84% (n = 370,000) | AID 720700
VIM-2 inhibitor: inhibitors of Pseudomonas aeruginosa VIM-2 metallo-beta-lactamase | actives 0.89% (n = 290,000) | AID 1527 | purified VIM-2, nitrocefin hydrolysis, epi-absorbance fluorescence | inhibition, % at 5.6 µM;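 active = inhibition above the mean of all tested compounds plus 3 SD, cutoff set per screening run, cut at about 7.5% in these data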;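 note: red hydrolysis product quenches plate fluorescence so inhibitors raise well fluorescence; 0% = enzyme with DMSO and 100% = DMSO without enzyme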
PLCg1 ctr: counter-screen for PLC-beta3 inhibitors: inhibitors of human PLC-gamma1; purified PLC-gamma1, fluorogenic substrate, fluorescence; AID 743258; shares compounds with PLC-gamma1 inh; inhibition, % at 12.3 µM; actives 3.1% (n = 3,300)
PLCb3 confirm: human PLC-beta3 inhibition, confirmation. shares compounds with PLC-gamma1 inh. purified PLC-beta3, fluorogenic substrate fluorescence. inhibition, % at 12.3 µM. actives 1% (n = 3,300). AID 743261; in the data active = inhibition above about 11%
* = called active by the depositor; . = no result given; ! = not active in a repeat. Cut-off read from the data, not from the text of the source, unless noted: active = inhibition above about 9.5%; inactive = the rest.

SMILES	PvdQ inh	PLC-beta3 inh	IMP-1 inh	PLC-gamma1 inh	VIM-2 inhibitor	PLCg1 ctr	PLCb3 confirm
CCOC(=O)N1CCN(Cc2nc3cc(NC(=O)C(C)C)ccc3n2C)CC1	-16.2	-2.1	-2.5	11.7*	-2.1	-8.5	-8.4
O=C(N1CCC(Cc2ccccc2)CC1)n1ncc(C(O)(c2ccccc2)c2ccccc2)n1	.	2.1	.	1.1	.	.	.
O=C(O)C1=C[C@@H](c2csc3ccccc23)C[C@@H](OCCCCO)O1	-10.3	-29.5	0.4	-25.2	4.4	.	.
O=S(=O)(c1ccc(OCC(O)CNCc2ccco2)c(Cl)c1)N1CCOCC1 (stereo unspecified)	-8.7	-0.3	-2.1	5.3	-2.2	.	.
CCOC(=O)N1C(=O)C[C@](Sc2ccc(OC)cc2)(C(=O)N2CCOCC2)[C@H]1c1ccc(OC)cc1	.	1.0	.	-0.2	.	.	.
O=C(CSc1nnc(-c2ccccc2)n1-c1ccc(Cl)cc1)c1ccc(Cl)cc1	.	2.1	.	1.4	.	.	.
CC(=O)c1ccc(N(C(=O)c2csnn2)C(C(=O)NC2CCCC2)c2ccccc2)cc1 (stereo unspecified)	5.3	3.0	-0.4	10.9*	-2.2	-3.6	0.8
O=C(O)c1ccccc1/C=N/NC(=S)NC1CCCCC1	-18.5	7.5	-3.2	11.2*	0.7	-8.9	-4.1
O=C(Nc1ccc2c(c1)Cc1ccccc1-2)NC1CCCCN(Cc2cccc(Cl)c2)C1=O (stereo unspecified)	.	2.0	.	-0.2	.	.	.
CCCCNC(=O)NC(C(=O)OC)C12CC3CC(CC(C3)C1)C2 (stereo unspecified)	-7.3	3.8	-3.6	12.8*	-3.9	-2.3	2.6
CC1=NN(c2ccc(S(=O)(=O)O)cc2C)C(=O)C1	-12.3	-2.5	-0.5	0.4	4.0	.	.
CCOC(=O)[C@]12CCCC=C1N(Cc1ccc(OC)cc1)C(=O)[C@@H]2CC(=O)NCc1cccc2ccccc12	.	1.5	.	2.7	.	.	.
C[C@@H](NC(=O)C[C@H]1CC[C@H]2[C@@H](COc3ccc(NC(=O)Nc4ccccc4)cc3C(=O)N2C)O1)c1ccccc1	.	3.0	.	11.6*	.	3.9	7.5
CCc1cccc(NC(=O)c2ccc(Cn3nc(C)cc3C)o2)c1	12.9	4.2	-4.8	9.8*	-0.1	-5.9	-0.8
O=C(Cc1ccccc1Cl)NCCN1C(=O)C2C3C=CC(C3)C2C1=O (stereo unspecified)	.	1.1	.	9.9*	.	-0.2	0.0
O=[N+]([O-])c1ccc(CN2CCN(c3ccccc3)CC2)o1	1.6	-3.2	-1.4	1.1	-3.0	.	.
Cc1ccc(Nc2n[nH]c(C)c2[N+](=O)[O-])c(C)c1	-6.9	2.5	-2.6	9.6*	-3.5	-2.7	-0.5
COc1ccc(NC(=O)CCN2CCCCCC2)cc1	9.6	-1.2	-5.5	10.5*	-3.3	-3.2	-2.7
CC(C)[C@@H]1CC[C@@H](C)C[C@H]1OC[B-](F)(F)F	.	1.0	.	2.2	.	.	.
O=C(c1cc(COc2ccc(-n3cncn3)cc2)on1)N1CCCC1	-1.9	-2.3	1.2	13.8*	4.5	0.6	2.2
COC(=O)[C@]12C[C@H](CC(=O)NCCCN3CCCC3=O)C(=O)N(Cc3ccc(Cl)cc3Cl)C1=C[C@H](COCc1ccccc1)O[C@@H]2C	.	2.2	.	0.7	.	.	.
C[C@H]1O[C@@H](n2c3ccc(Cl)cc3c3ccc4c5cc(Cl)ccc5[nH]c4c32)[C@H](O)[C@H](O)[C@H]1O	.	-8.4	.	-4.4	.	.	.
COc1ccc2sc(N(CCCN(C)C)C(=O)c3ccc(S(=O)(=O)N4CCCC4)cc3)nc2c1	9.1	6.8	.	12.4*	.	-3.7	-1.7
CCOP(=O)(OCC)C(Nc1ccc(F)cc1)c1ccccc1 (stereo unspecified)	-9.0	-3.5	0.9	-0.6	0.1	.	.
CC(C)NC(=O)c1cc2cc([N+](=O)[O-])ccc2s1	-17.4	11.9*	1.3	13.9*	-1.0	-3.1	3.8
SMILES	PvdQ inh	PLC-beta3 inh	IMP-1 inh	PLC-gamma1 inh	VIM-2 inhibitor	PLCg1 ctr	PLCb3 confirm
N#CC1CCN(C(=O)c2ccc3c(Cl)c4c(nc3c2)CCCC4)CC1	-8.2	-12.0	-0.9	-0.1	1.1	.	.
COc1cc(S(=O)(=O)Nc2ccc(C)cc2)ccc1NC(=O)c1ccncc1	-8.5	7.1	-3.9	12.2*	-2.7	-3.9	1.1
CCOCCCNC(=O)C1CCN(S(=O)(=O)c2cc3c(cc2Br)CCN3C(=O)CC)CC1	.	2.8	.	-1.4	.	.	.
Cc1ccc(NS(=O)(=O)c2ccc(NC(=O)CSc3ccc(Cl)cc3)cc2)c(C)c1	-19.3	7.3	-2.3	12.8*	-1.3	-5.3	-4.8
Cc1ccc(SCc2cc(=O)[nH]c(Nc3nc(C)c4cccc(C)c4n3)n2)cc1	-14.8	9.2	-3.6	12.9*	-2.0	-5.1	-2.1
Cc1ccc(-n2c(SCc3nc4ccccc4[nH]3)nnc2-c2ccccn2)cc1	.	-2.1	.	-1.0	.	.	.
COc1ccc(S(=O)(=O)n2nc(OC(=O)c3cccs3)cc2N)cc1	4.7	-1.4	-3.7	0.8	-1.2	.	.
COc1ccccc1N1CCN(S(=O)(=O)CCNC(=O)CCc2ccccc2)CC1	.	-2.0	.	9.7*	.	-5.7	-3.6
Cc1ccc(C)c(N2CCN(S(=O)(=O)c3ccc4[nH]c(=O)ccc4c3)CC2)c1	-0.3	-14.2	-0.1	-5.5	-1.9	.	.
O=c1c2ccccc2nc(-c2ccccc2)n1CCCn1ccnc1	-18.8	-4.4	-5.1	-0.3	-0.3	.	.
CCOC(=O)Cc1nnc(NC(=O)CCc2ccccc2)s1	-6.9	-4.5	-2.5	10.5*	-2.1	-0.7	-9.9
CC(=O)Nc1ccc(-c2ccnc3c2CC(C)(C(=O)NC(C)C)O3)cc1 (stereo unspecified)	.	-0.8	.	11.9*	.	-7.5	-1.3
CCCCN1CNC(=S)N(c2ccccc2OCC)C1	-2.0	2.5	-0.5	11.2*	2.6	0.9	4.0
C=CCC[C@@H](Cc1ccc(F)cc1)C(=O)OC[C@@H](Cc1c[nH]c2ccccc12)NC(=O)[C@H](CC=C)CC(=O)NCCO	-9.2	10.7*	.	5.1	.	-9.4	-3.3
COc1ccc(CC(=O)NCCS(=O)(=O)N2CCN(c3ccccc3OC)CC2)cc1	6.5	-8.8	.	3.0	.	.	.
CC1S/C(=N/N=C/c2cccs2)NC1=O (stereo unspecified)	-20.4	-3.9	-0.8	-2.7	-2.5	.	.
Cc1ccc(-c2nnc3c4ccccc4c(C)nn23)cc1NC(=O)c1ccco1	.	.	-6.0	.	1.4	.	.
COc1cc(OC)nc(Nc2nc(C(N)COCc3ccccc3)cs2)n1 (stereo unspecified)	.	-1.1	.	2.0	.	.	.

Screening data (PubChem BioAssay)
